Hits are enriched below; roughly 2.9% of the tested compounds scored in any of these assays.
E coli RNAP: E. coli RNAP inhibitors, biochemical; E. coli RNA polymerase, fluorescence transcription assay; actives 0.2% (n = 62,000); inhibition, %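 (tested at 10 µM)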; DNA-directed RNA polymerase subunit beta (Escherichia coli (strain K12)), P0A8V2; in the data active = inhibition above about 20%
BAP1 block: inhibitors of BAP1 deubiquitinase, primary screen, biochemical, Ub-AMC fluorescence, kinetic; Ubiquitin carboxyl-terminal hydrolase BAP1 (Homo sapiens), Q92560; recombinant BAP1, Ub-AMC hydrolysis fluorescence kinetic; stronger effect = lower value; calls only at 20 µM; actives 0.48% (n = 72,000);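 active = activity remaining at or below 50% of control, provided the compound also passes the data quality filters; inactive = the rest, including low values that fail the filters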
Hsp90 inh: tumor Hsp90 inhibitors, primary screen, cell lysate, fluorescence polarization, NCI-N417 lysate | Heat shock protein HSP 90-alpha (Homo sapiens), P07900 | Cy3B-geldanamycin FP displacement | inhibition, % at 30 µM | actives 0.35% (n = 64,000) | AID 429, 2006;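 active = inhibition above 50%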
Cdc25B inh: inhibitors of Cdc25B phosphatase catalytic domain, primary screen, biochemical, OMFP fluorescence | M-phase inducer phosphatase 2 (Homo sapiens), P30305 | recombinant Cdc25B, OMFP fluorescence Ex485/Em525 | inhibition, %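 (compounds tested at 10 µM final in the well)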 | actives 0.1% (n = 65,000) | AID 368, 2006; in the data active = inhibition above about 50%
Ecoli tolC: growth inhibitors of E. coli tolC mutant, primary screen, strain BW25113 ΔtolC::kan, 384-well. actives 2.2% (n = 65,000). growth inhibition, % at 10 µM (by protocol). OD615;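 active = growth inhibition at or above a cutoff equal to the mean over every tested compound plus 3 SD, cut at about 60% in these data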;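 note: growth measured after 20 h incubation at 37 °C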
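test system = E. coli BW25113 ΔtolC::kan bacteria | medium = LB with kanamycin 50 µg/mL | signal = OD at 615 nm | schedule = 37 °C, 20 h exposure | evaluation = % inhibition of E. coli growth | compound dosing = one dose of 10 µM final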
DUSP1 inh: MKP-1 phosphatase inhibitors, primary screen, biochemical, in vitro. actives 0.15% (n = 65,000). inhibition, %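 (compounds tested at a single concentration somewhere between 10 and 100 µM)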. recombinant MKP-1, OMFP hydrolysis fluorescence. Dual specificity protein phosphatase 1 (Homo sapiens), P28562;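 active = inhibition above about 50%, limit read from the data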
Target sequence (P28562 whole entry, looked up): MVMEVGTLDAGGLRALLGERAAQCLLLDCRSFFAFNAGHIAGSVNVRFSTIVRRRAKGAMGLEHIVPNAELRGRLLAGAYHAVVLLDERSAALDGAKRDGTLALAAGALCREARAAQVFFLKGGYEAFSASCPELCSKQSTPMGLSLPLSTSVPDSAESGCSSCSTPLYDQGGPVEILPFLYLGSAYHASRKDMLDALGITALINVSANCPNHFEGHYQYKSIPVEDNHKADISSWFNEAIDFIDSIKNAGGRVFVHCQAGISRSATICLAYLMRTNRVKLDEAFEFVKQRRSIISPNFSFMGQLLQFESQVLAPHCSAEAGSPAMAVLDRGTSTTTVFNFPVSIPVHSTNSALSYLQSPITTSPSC
A number is an active result; – = inactive; · = no result shown; + = active, no number.

SMILES	E coli RNAP	BAP1 block	Hsp90 inh	Cdc25B inh	Ecoli tolC	DUSP1 inh
O=C(c1ccco1)N1CCN(C(c2cccs2)c2nnnn2C2CCCCC2)CC1 (stereo not drawn)	–	–	–	–	–	–
CCn1c(SCC(=O)Nc2nc(-c3ccc(C)cc3)cs2)nnc1-c1ccccc1O	–	·	–	–	84.4	–
COC(=O)c1cc2sccc2n1CC(=O)N1CCCc2ccccc21	–	–	–	–	–	–
CCN(CC)S(=O)(=O)c1ccc(C(=O)Nc2nc(-c3c(C)cc(C)cc3C)cs2)cc1	·	–	·	·	·	·
N#Cc1c(NC(=O)CSc2ncnc3c2cnn3-c2ccccc2Cl)sc2c1CCCC2	–	+	–	–	–	–
O=C(c1cc(-c2ccccc2)on1)N1CCN(Cc2ccc3c(c2)OCO3)CC1	–	–	–	–	65.8	–
Cc1cc(C)cc(Oc2ccc(-c3cnc4ccccc4n3)cc2[N+](=O)[O-])c1	·	–	·	·	·	·
Oc1ccc(C=Nc2ccc3ncccc3c2)c(O)c1	–	·	76.0	–	–	–
Cc1cccc(N2CCN(C(=O)c3cc4n(n3)C(C(F)(F)F)CC(c3ccco3)N4)CC2)c1C (stereo not drawn)	–	–	–	–	73.5	–
O=C(O)c1ccc2c(c1)N(Cc1ccccc1)C(=O)c1ccccc1S2=O (stereo not drawn)	–	–	–	66	–	–
CCc1c(C(=O)Nc2ncn(Cc3cccc(C)c3)n2)csc1C	–	–	–	–	62	–
CCOC(=O)c1cc(C)n(S(=O)(=O)c2ccc(C)cc2)c1C	–	–	–	–	66	–
CC(C)CN1C(=O)NC(NC(=O)c2ccco2)(C(F)(F)F)C1=O (stereo not drawn)	–	–	94.3	–	–	–
N#Cc1cccc(NC(=O)N2CCC(c3nc4c(nnn4Cc4cccc(Cl)c4)c(=O)[nH]3)CC2)c1	–	–	–	–	–	–
CC(C)(C)OC(=O)C[n+]1ccc(C(N)=O)cc1	·	–	·	·	·	·
CCOC(=O)c1ccc(-n2[nH]c(-c3ccccc3)cc2=O)cc1	–	·	–	–	62	–
COc1cc(C)nc(Nc2nc(C)c3cc(C)ccc3n2)n1	·	–	·	·	·	·
Clc1ccc(C(c2nnnn2C2CCCCC2)N(Cc2cccnc2)Cc2ccco2)cc1 (stereo not drawn)	–	–	–	–	69.3	–
O=C(c1cc2nc(-c3ccco3)cc(C(F)(F)F)n2n1)N1CCN(c2ccccc2)CC1	–	–	–	–	70.8	–
c1ccc(Cn2nnc3c(N4CCN(Cc5ccc6c(c5)OCO6)CC4)ncnc32)cc1	–	–	–	–	60.7	–
N#Cc1nc(COc2ccc(Cl)cc2)oc1N1CCCCCC1	–	–	–	–	66	–
O=C(c1cc2nc(-c3ccco3)cc(C(F)(F)F)n2n1)N1CCN(c2ccccn2)CC1	–	–	–	–	–	–
Oc1cc2c(c(Cl)c1O)CCNCC2c1ccccc1 (stereo not drawn)	·	–	81.5	·	·	·
Cc1ccc2[nH]c(=O)c(C(c3nnnn3C3CCCC3)N(Cc3cccnc3)Cc3ccco3)cc2c1 (stereo not drawn)	–	–	–	–	63.3	–
CC(NS(=O)(=O)c1ccccc1)C(=O)Nc1nccs1 (stereo not drawn)	–	–	–	–	–	–
SMILES	E coli RNAP	BAP1 block	Hsp90 inh	Cdc25B inh	Ecoli tolC	DUSP1 inh
O=C(Nc1nccs1)C(NS(=O)(=O)c1ccc(Br)s1)c1ccccc1 (stereo not drawn)	–	–	–	–	61.0	–
O=C(Nc1nnc(-c2cccs2)o1)c1cccc(C(F)(F)F)c1	–	–	–	–	100	–
O=C(NC1=NCCS1)c1ccncc1	–	–	–	–	–	–
Cc1ccccc1OCC(=O)Nc1c(C)n(C)n(-c2ccccc2)c1=O	·	–	·	·	·	·
Oc1ccc(C2CNCCc3c2cc(O)c(O)c3Cl)cc1 (stereo not drawn)	·	–	74.9	·	·	·
CCOC(=O)c1ccc(NS(=O)(=O)c2ccc(SC)cc2)cc1	–	–	–	–	70	–
CCn1c(CSc2nnc3ccccn23)nc2cc(C(=O)O)ccc21	–	–	138.3	–	–	–
Cn1c(=O)c2c(SCC(=O)N3CCC(Cc4ccccc4)CC3)nc(C3CC3)nc2n(C)c1=O	–	–	–	–	–	–
